Assay results published in ChEMBL document CHEMBL4828723, “Synthesis and Biological Evaluation of Falcarinol-Type Analogues as Potential Calcium Channel Blockers” (J Nat Prod, 2021).
Calls of active or inactive are those of the source. The rule behind the calls is not given here.

Assays:
[1] = tested on: PC-12; experiment: Neuroprotective activity against NaN3-induced cell injury in rat PC12 cells assessed as cell survival rate at 40 uM measured after 24 hrs by CCK-8 assay (reference value: 49.9 to 52%); assay type: functional; conditions: read-out: Survival
[2] = tested on: PC-12; experiment: Neuroprotective activity against NaN3-induced cell injury in rat PC12 cells assessed as cell survival rate at 100 uM measured after 24 hrs by CCK-8 assay (reference value: 49.9 to 52%); assay type: functional; conditions: read-out: Survival
[3] = tested on: PC-12; experiment: Neuroprotective activity against NaN3-induced cell injury in rat PC12 cells assessed as cell survival rate at 20 uM measured after 24 hrs by CCK-8 assay (reference value: 49.9 to 52%); assay type: functional; conditions: read-out: Survival
[4] = tested on: PC-12; experiment: Neuroprotective activity against NaN3-induced cell injury in rat PC12 cells assessed as cell survival rate at 5 uM measured after 24 hrs by CCK-8 assay (reference value: 49.9 to 52%); assay type: functional; conditions: read-out: Survival
[5] = tested on: PC-12; experiment: Neuroprotective activity against NaN3-induced cell injury in rat PC12 cells assessed as cell survival rate at 10 uM measured after 24 hrs by CCK-8 assay (reference value: 49.9 to 52%); assay type: functional; conditions: read-out: Survival
[6] = tested on: PC-12; experiment: Neuroprotective activity against NaN3-induced cell injury in rat PC12 cells assessed as cell survival rate at 80 uM measured after 24 hrs by CCK-8 assay (reference value: 49.9 to 52%); assay type: functional; conditions: read-out: Survival
[7] = tested on: PC-12; experiment: Neuroprotective activity against NaN3-induced cell injury in rat PC12 cells assessed as cell survival rate at 20 uM measured after 24 hrs by CCK-8 assay (reference value: 50%); assay type: functional; conditions: read-out: Survival
[8] = tested on: PC-12; experiment: Neuroprotective activity against NaN3-induced cell injury in rat PC12 cells assessed as cell survival rate at 40 uM measured after 24 hrs by CCK-8 assay (reference value: 50%); assay type: functional; conditions: read-out: Survival
[9] = tested on: PC-12; experiment: Neuroprotective activity against NaN3-induced cell injury in rat PC12 cells assessed as cell survival rate at 10 uM measured after 24 hrs by CCK-8 assay (reference value: 50%); assay type: functional; conditions: read-out: Survival
[10] = tested on: PC-12; experiment: Neurotrophic activity in rat PC12 cells assessed as cell survival rate at 1 uM measured after 24 hrs by CCK-8 assay (reference value: 50%); conditions: PC-12, 24 h
[11] = molecular target: T1, Cav1.2 (L-type calcium channel alpha1c/beta2a/alpha2delta1) (Homo sapiens, UniProt P54289+Q08289+Q13936); experiment: Inhibition of human alpha1c/beta2a/alpha2delta1 Cav1.2 expressed in HEK293 cells assessed as time course of inhibition of membrane potential measured after washout with external solution at 30 uM by manual patch clamp technique; assay type: cell-based
T1 sequence (P54289 25-956 limits assumed): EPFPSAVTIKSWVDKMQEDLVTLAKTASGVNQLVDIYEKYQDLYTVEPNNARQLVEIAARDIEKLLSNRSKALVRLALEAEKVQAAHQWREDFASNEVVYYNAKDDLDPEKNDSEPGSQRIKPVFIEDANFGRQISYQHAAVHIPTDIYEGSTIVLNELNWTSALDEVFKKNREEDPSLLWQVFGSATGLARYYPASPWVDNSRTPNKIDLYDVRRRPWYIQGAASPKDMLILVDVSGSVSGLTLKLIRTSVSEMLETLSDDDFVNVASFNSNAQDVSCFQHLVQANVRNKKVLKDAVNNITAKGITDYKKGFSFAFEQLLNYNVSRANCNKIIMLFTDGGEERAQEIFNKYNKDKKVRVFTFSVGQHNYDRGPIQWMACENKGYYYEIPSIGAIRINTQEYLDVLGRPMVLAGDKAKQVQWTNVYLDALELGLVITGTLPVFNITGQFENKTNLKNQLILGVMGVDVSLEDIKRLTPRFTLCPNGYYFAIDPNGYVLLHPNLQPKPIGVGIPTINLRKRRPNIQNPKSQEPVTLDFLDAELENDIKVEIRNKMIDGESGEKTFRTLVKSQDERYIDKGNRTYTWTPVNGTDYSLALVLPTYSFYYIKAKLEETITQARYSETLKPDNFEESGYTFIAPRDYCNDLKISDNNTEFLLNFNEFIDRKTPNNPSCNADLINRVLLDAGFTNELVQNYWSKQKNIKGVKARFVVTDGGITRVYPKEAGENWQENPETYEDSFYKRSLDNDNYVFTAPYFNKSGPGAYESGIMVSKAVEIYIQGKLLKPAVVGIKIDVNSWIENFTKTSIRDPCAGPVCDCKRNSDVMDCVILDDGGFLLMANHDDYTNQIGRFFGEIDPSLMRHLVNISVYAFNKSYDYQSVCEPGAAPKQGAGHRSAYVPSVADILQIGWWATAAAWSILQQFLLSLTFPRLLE
T1 sequence (P54289 957-1103 limits assumed): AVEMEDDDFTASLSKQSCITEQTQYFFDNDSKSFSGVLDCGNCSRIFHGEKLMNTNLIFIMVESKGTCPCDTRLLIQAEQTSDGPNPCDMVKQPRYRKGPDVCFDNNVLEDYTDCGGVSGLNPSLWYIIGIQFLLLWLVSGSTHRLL
T1 sequence (Q08289 whole entry): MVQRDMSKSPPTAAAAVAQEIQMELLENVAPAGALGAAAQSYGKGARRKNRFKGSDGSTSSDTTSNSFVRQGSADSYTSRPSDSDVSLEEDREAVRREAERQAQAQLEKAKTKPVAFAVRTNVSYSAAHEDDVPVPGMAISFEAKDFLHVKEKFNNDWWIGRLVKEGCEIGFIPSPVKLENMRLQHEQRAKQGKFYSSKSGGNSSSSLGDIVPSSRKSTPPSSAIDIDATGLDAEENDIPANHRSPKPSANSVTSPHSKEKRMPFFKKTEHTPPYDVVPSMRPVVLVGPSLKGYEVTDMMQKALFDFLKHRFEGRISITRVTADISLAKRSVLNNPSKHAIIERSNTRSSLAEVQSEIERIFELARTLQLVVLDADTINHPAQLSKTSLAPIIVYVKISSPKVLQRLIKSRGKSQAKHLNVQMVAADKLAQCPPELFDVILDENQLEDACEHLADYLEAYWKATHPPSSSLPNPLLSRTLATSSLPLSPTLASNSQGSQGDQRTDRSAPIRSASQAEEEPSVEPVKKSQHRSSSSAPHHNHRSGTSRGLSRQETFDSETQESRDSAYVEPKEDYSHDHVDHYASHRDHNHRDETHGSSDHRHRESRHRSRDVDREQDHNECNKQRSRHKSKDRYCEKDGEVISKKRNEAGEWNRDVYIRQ
T1 sequence (Q13936 whole entry): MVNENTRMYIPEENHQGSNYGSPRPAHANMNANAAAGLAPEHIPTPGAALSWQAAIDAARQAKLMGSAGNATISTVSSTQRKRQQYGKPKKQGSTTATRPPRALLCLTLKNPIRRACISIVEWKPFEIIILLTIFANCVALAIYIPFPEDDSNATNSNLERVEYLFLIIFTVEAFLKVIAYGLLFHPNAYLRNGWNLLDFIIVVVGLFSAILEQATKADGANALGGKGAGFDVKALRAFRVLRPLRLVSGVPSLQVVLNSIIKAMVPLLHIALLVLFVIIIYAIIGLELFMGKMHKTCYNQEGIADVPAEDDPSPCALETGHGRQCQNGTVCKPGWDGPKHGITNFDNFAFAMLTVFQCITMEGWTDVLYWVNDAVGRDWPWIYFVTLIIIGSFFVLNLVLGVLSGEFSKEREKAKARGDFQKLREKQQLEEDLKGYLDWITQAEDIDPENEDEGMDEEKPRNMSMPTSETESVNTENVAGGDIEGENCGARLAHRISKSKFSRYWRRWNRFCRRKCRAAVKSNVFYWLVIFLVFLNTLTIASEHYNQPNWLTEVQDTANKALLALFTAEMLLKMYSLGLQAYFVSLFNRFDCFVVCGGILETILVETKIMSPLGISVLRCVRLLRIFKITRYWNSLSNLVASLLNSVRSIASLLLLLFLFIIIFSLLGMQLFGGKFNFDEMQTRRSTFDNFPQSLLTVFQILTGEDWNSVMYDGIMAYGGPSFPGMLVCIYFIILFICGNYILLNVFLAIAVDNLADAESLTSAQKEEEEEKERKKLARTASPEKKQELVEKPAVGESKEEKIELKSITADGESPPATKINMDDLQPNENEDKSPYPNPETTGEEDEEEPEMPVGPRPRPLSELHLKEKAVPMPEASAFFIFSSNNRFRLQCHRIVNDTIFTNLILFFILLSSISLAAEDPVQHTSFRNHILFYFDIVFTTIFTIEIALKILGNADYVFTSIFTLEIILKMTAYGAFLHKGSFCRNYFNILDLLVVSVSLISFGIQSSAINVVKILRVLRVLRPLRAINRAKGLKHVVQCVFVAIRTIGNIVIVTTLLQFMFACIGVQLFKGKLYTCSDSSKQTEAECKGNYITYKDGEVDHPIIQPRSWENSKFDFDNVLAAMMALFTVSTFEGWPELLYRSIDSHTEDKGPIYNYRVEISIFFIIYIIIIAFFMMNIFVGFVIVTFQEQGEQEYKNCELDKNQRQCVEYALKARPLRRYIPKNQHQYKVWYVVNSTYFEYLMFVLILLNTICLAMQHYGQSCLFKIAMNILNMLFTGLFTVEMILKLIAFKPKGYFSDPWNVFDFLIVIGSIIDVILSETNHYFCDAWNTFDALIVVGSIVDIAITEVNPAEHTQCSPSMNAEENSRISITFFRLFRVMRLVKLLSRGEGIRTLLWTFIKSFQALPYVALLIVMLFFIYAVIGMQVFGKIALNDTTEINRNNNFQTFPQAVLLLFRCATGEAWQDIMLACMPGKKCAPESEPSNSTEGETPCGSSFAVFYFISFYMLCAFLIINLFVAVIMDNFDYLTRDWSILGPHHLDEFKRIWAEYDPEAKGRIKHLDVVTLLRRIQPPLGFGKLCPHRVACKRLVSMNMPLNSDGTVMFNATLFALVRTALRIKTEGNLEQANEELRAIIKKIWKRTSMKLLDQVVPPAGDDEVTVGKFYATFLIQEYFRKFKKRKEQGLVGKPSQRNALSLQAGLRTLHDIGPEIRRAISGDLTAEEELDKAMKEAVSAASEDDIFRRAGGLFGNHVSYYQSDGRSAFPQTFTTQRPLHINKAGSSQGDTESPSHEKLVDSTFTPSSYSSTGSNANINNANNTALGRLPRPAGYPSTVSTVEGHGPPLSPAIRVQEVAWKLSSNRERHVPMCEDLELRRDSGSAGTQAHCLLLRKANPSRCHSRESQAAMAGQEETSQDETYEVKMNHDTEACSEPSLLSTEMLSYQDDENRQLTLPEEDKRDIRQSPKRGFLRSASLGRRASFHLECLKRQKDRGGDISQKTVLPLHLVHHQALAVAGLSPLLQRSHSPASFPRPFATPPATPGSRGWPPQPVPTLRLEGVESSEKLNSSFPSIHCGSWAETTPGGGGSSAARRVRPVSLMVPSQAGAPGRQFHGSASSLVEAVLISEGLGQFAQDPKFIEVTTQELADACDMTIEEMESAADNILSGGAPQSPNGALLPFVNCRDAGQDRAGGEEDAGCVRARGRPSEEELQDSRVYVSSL
Outline: (§1)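 HEK-293 cells stably expressing hCav1.2 (α1C/β2a/α2δ1), induced with tetracycline 1 μg/mL for 24 h. Perforated whole-cell manual patch clamp (amphotericin B 250 μg/mL in pipette; Cs-methanesulfonate internal, pH 7.2) at 24 °C. Holding potential −90 mV, 1000 ms prepulse inactivating 20% of channels, then a 50 ms step to 0 mV, repeated every 15 s. I_Ca-L followed over time, then washout with external solution. Final ethanol/DMSO ≤1.00%.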

[12] = tested on: PC-12; experiment: Neuroprotective activity in rat PC12 cells assessed as reduction in NaN3-induced LDH release at 5 to 10 uM measured by LDH release assay (reference value: 411.84 to 416.67 U/L); assay type: functional; conditions: dose 5-10 µM
[13] = tested on: PC-12; experiment: Neuroprotective activity against NaN3-induced cell injury in rat PC12 cells assessed as cell survival rate at 5 uM measured after 24 hrs by CCK-8 assay (reference value: 50%); assay type: functional; conditions: read-out: Survival
[14] = tested on: PC-12; experiment: Neuroprotective activity in rat PC12 cells assessed as reduction in NaN3-induced MDA release at 5 uM measured (reference value: 253 nmol/mL); assay type: functional
[15] = tested on: PC-12; experiment: Neuroprotective activity in rat PC12 cells assessed as prevention of NaN3-induced decrease in SOD release at 5 to 20 uM measured (reference value: 54 U/mg of protein); assay type: functional; conditions: dose 5-20 µM
[16] = molecular target: T1, Cav1.2 (L-type calcium channel alpha1c/beta2a/alpha2delta1); experiment: Inhibition of human alpha1c/beta2a/alpha2delta1 Cav1.2 expressed in HEK293 cells assessed as time course of inhibition of membrane potential measured after washout with external solution at 100 uM by manual patch clamp technique; assay type: cell-based; outline: as §1
[17] = molecular target: T1, Cav1.2 (L-type calcium channel alpha1c/beta2a/alpha2delta1); experiment: Inhibition of human alpha1c/beta2a/alpha2delta1 Cav1.2 expressed in HEK293 cells assessed as time course of inhibition of membrane potential measured after washout with external solution at 10 uM by manual patch clamp technique; assay type: cell-based; outline: as §1
[18] = molecular target: L-type calcium channel alpha-1c/beta-2/alpha2delta-1 (Homo sapiens, UniProt P54289+Q08289+Q13936); experiment: Inhibition of human alpha1c/beta2a/alpha2delta1 Cav1.2 expressed in HEK293 cells assessed as time course of inhibition of membrane potential measured after washout with external solution by manual patch clamp technique; assay type: cell-based; outline: as §1
L-type calcium channel alpha-1c/beta-2/alpha2delta-1 (Homo sapiens, UniProt P54289+Q08289+Q13936), sequence (P54289 25-956 limits assumed): as the sequence (P54289 25-956 limits assumed) above
L-type calcium channel alpha-1c/beta-2/alpha2delta-1 (Homo sapiens, UniProt P54289+Q08289+Q13936), sequence (P54289 957-1103 limits assumed): as the sequence (P54289 957-1103 limits assumed) above
L-type calcium channel alpha-1c/beta-2/alpha2delta-1 (Homo sapiens, UniProt P54289+Q08289+Q13936), sequence (Q08289 whole entry): as the sequence (Q08289 whole entry) above
L-type calcium channel alpha-1c/beta-2/alpha2delta-1 (Homo sapiens, UniProt P54289+Q08289+Q13936), sequence (Q13936 whole entry): as the sequence (Q13936 whole entry) above

[19] = tested on: PC-12; experiment: Neuroprotective activity in rat PC12 cells assessed as prevention of NaN3-induced apoptosis at 5 to 10 uM measured after 24 hrs by Hoechst staining based assay; assay type: functional, cell-based; conditions: dose 5-10 µM
Outline: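 PC12 cells plated at about 1 × 10⁵ per well and cultured overnight. Pretreated 1 h with 5, 10 or 20 μM compound, then NaN₃ for 24 h in glucose-free, serum-free RPMI 1640 after two washes in glucose-free EBSS pH 7.5. Cells fixed 30 min in methanol, stained with Hoechst 33258 for 10 min at 37 °C in the dark, and scored for nuclear morphology by fluorescence microscopy (ex 350/em 461 nm).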

[20] = molecular target: L-type calcium channel alpha-1c/beta-2/alpha2delta-1 (Homo sapiens, UniProt P54289+Q13936+Q08289); experiment: Irreversible inhibition of human alpha1c/beta2a/alpha2delta1 Cav1.2 expressed in HEK293 cells assessed as decrease in membrane potential measured after washout with external solution at 100 uM by manual patch clamp technique; assay type: cell-based; conditions: hek293, 100 µM; outline: as §1
[21] = tested on: PC-12; experiment: Neuroprotective activity in rat PC12 cells assessed as reduction in NaN3-induced LDH release at 4 uM measured by LDH release assay (reference value: 411.84 to 416.67 U/L); assay type: functional
Outline: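 PC12 injury model: glucose-free, serum-free RPMI 1640. Pretreatment 4 μM, 1 h before NaN3, then 24 h with NaN3. Cells disrupted by ultrasonication and centrifuged at 10 000 rpm for 10 min at 4 °C. Supernatant LDH measured with a commercial kit, in U/L. n = 3 independent experiments.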

[22] = tested on: PC-12; experiment: Neuroprotective activity against NaN3-induced cell injury in rat PC-12 cells assessed as cell survival rate at 2 to 8 uM measured after 24 hrs by CCK-8 assay (reference value: 50%); assay type: functional; conditions: dose 2-8 µM

Compound | viability at 40 µM [1] [%] | viability at 100 µM [2] [%] | viability at 20 µM [3] [%] | viability at 5 µM [4] [%] | viability at 10 µM [5] [%] | viability at 80 µM [6] [%] | Activity [14] [nmol/mL] | further results
C#CC#C[C@H](O)c1ccccc1 | 49.9 | 43.5 | 55 | 47.8 | 52.4 | 47.5 | – | –
COc1cccc([C@@H](O)C#CC#C[Si](C(C)C)(C(C)C)C(C)C)c1 | – | – | – | – | – | – | – | viability at 20 µM [7]: 61%; viability at 40 µM [8]: 65%
CC(C)[Si](C#CC#C[C@H](O)c1ccccc1)(C(C)C)C(C)C | 58.2 | 51.9 | 58 | 60.1 | 66.6 | 53 | 47 | viability at 10 µM [9]: 67%; viability at 1 µM [10]: ≤ 96%; inhibition at 30 µM [11]: 38.6%; Activity [12]: 132 U/L; viability at 5 µM [13]: 60%; Activity [15]: 124 U/mg; inhibition at 100 µM [16]: 79.7%; inhibition at 10 µM [17]: 7.7%; IC50 [18]: 41.3 µM
CC(C)[Si](C#CC#C[C@H](O)c1cccc(F)c1)(C(C)C)C(C)C | – | – | – | – | – | – | 53 | viability at 10 µM [9]: 76%; Activity [12]: 132 U/L; viability at 5 µM [13]: 83%; Activity [15]: 124 U/mg; Activity [19]: Active
C=C[C@@H](O)C#CC#CC/C=C\CCCCCCC | – | – | – | – | – | – | 68 | Activity [20]: Active; Activity [21]: 211 U/L; inhibition at 30 µM [11]: 28.1%; inhibition at 100 µM [16]: 61.6%; inhibition at 10 µM [17]: 7.9%; Survival [22]: 59%; IC50 [18]: 41.3 µM
CCCCCCCCC[C@H](C#CC#C[C@H](O)c1ccccc1)OC(=O)c1ccccc1 | 51.7 | 31.3 | 61.3 | 65.6 | 63.7 | 36.2 | – | –
CC(C)[Si](C#CC#C[C@@H](O)C1CCCC1)(C(C)C)C(C)C | – | – | – | – | – | – | – | viability at 20 µM [7]: 66%; viability at 40 µM [8]: 65%
CCCCCCCCC[C@@H](O)C#CC#C[Si](C(C)C)(C(C)C)C(C)C | 43.5 | 37.6 | 46.2 | 49.4 | 47.8 | 39.5 | – | –
CCCCCCCCC[C@H](C#CC#C[Si](C(C)C)(C(C)C)C(C)C)OC(=O)c1ccccc1 | 46.4 | 43.9 | 47.5 | 50.4 | 47.9 | 46.4 | – | –
